The source made the active and inactive calls. The calls are words filed in the database; no cut-off is given here.
Columns and labels:
Mus musculus [1] = assay: Immunomodulatory activity in Pseudomonas aeruginosa M57-15 infected C57BL/6 mouse lung assessed as decrease of TNFalpha production in CD11b+ cells in lung digest at 0.16 g/kg, po measured after 7 days by flow cytometry; assay type: functional, organism-based
How it was run: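 Lung digest cells (2 × 106) were stimulated for 4 h with 50 ng/ml PMA and 500 ng/ml ionomycin plus 10 μg/ml brefeldin A. They were surface-stained for CD11b/CD11c, fixed in 4% formalin, permeabilized with 0.05% saponin, Fc-blocked, and stained for intracellular TNF-α and IL-10 for flow cytometry. Mice were dosed at 0.16 g/kg by daily oral gavage from 4 days before infection.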

Mus musculus [2] = assay: Immunomodulatory activity in Pseudomonas aeruginosa M57-15 infected C57BL/6 mouse lung assessed as increase of MHC2 expression in CD11b+ Gr1+ cells in lung digest at 0.16 g/kg, po measured after 7 days by flow cytometry; assay type: functional, organism-based
How it was run: (§1)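 Oral gavage of 0.16 g/kg daily (2% methylcellulose vehicle) began 4 days before intratracheal bead infection (1 × 105 to 2 × 10^5 CFU). On days 3, 7 and 14, cells were taken from lavage (0.3 mM EDTA buffer) and from collagenase/DNase lung digest (1 h, 37°C). Cells were stained for CD11b, CD11c, Gr-1, CD4, CD80, MHC-II and MR, with more than 50,000 events acquired. Counts were gated percent × manual cell count.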

Mus musculus [3] = assay: Immunomodulatory activity in Pseudomonas aeruginosa M57-15 infected C57BL/6 mouse lung assessed as increase of CD80 expression in CD11b+ Gr1+ cells in lung digest at 0.16 g/kg, po measured after 7 days by flow cytometry; assay type: functional, organism-based; how it was run: as §1
Pseudomonas aeruginosa [4] = assay: Antibacterial activity against Pseudomonas aeruginosa M57-15 infected in C57BL/6 mouse assessed as effect on host weight loss at 0.16 g/kg, po measured up to 14 days; assay type: functional, organism-based
How it was run: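 Dosing was 0.16 g/kg daily by oral gavage in 2% methylcellulose, or vehicle, from 4 days before intratracheal bead infection (1 × 105 to 2 × 10^5 CFU). Body weight was followed over the study and compared with a sham-infected group. Groups had 3 to 6 mice, and each experiment was repeated at least three times.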

Pseudomonas aeruginosa [5] = assay: Antibacterial activity against Pseudomonas aeruginosa M57-15 infected in C57BL/6 mouse assessed as increase of host survival time at 0.16 g/kg, po measured up to 14 days; assay type: functional, organism-based
How it was run: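 For survival, mice received 1.3 × 10^6 CFU (1× LD50) intratracheally in agarose beads under isoflurane. Daily oral gavage of 0.16 g/kg in 2% methylcellulose, or vehicle, began 4 days before infection. Survival curves were compared by log-rank.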

Pseudomonas aeruginosa [6] = assay: Antibacterial activity against Pseudomonas aeruginosa M57-15 infected in C57BL/6 mouse assessed as effect on bacterial burden at 0.16 g/kg, po measured up to 14 days; assay type: functional, organism-based
How it was run: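 Mice got 0.16 g/kg in 2% methylcellulose by daily oral gavage, starting 4 days before infection, or vehicle. Infection was intratracheal with bead-embedded bacteria, 1 × 105 to 2 × 10^5 CFU (about LD10). On days 0, 3, 7 and 14, aliquots of lung lavage and digest were plated on Pseudomonas selection agar and CFU counted manually after overnight growth.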

Mus musculus [7] = assay: Immunomodulatory activity in Pseudomonas aeruginosa M57-15 infected C57BL/6 mouse lung assessed as increase of total cells in lung digest at 0.16 g/kg, po measured after 14 days by flow cytometry; assay type: functional, organism-based; how it was run: as §1
Mus musculus [8] = assay: Immunomodulatory activity in Pseudomonas aeruginosa M57-15 infected C57BL/6 mouse lung assessed as effect on CD11b+ cells infiltration in lung lavage fluid at 0.16 g/kg, po measured after 7 days by flow cytometry; assay type: functional, organism-based; how it was run: as §1
Mus musculus [9] = assay: Immunomodulatory activity in Pseudomonas aeruginosa M57-15 infected C57BL/6 mouse lung assessed as reduction of CD11b- and Gr-1+ cells infiltration in lung lavage fluid at 0.16 g/kg, po measured after 7 days by flow cytometry; assay type: functional, organism-based; conditions: in the assay text read “lung digest” for “lung lavage fluid”; how it was run: as §1
Mus musculus [10] = assay: Immunomodulatory activity in Pseudomonas aeruginosa M57-15 infected C57BL/6 mouse lung assessed as increase of CD4+ T cell in lung lavage fluid at 0.16 g/kg, po measured after 7 to 14 days by flow cytometry; assay type: functional, organism-based; how it was run: as §1
Mus musculus [11] = assay: Immunomodulatory activity in Pseudomonas aeruginosa M57-15 infected C57BL/6 mouse lung assessed as increase of CD4+ T cell in alveolar space at 0.16 g/kg, po measured after 7 days by flow cytometry; assay type: functional, organism-based; how it was run: as §1
Mus musculus [12] = assay: Immunomodulatory activity in Pseudomonas aeruginosa M57-15 infected C57BL/6 mouse lung assessed as CD11b+c- cell expression level in lung digest at 0.16 g/kg, po measured after 3 days by flow cytometry (reference value: 25.42 +/- 10.57 %); assay type: functional; how it was run: as §1
Mus musculus [13] = assay: Immunomodulatory activity in Pseudomonas aeruginosa M57-15 infected C57BL/6 mouse lung assessed as CD11b+c- cell expression level in lung digest at 0.16 g/kg, po measured after 7 days by flow cytometry (reference value: 17.07 +/- 4.84 %); assay type: functional; how it was run: as §1
Mus musculus [14] = assay: Immunomodulatory activity in Pseudomonas aeruginosa M57-15 infected C57BL/6 mouse lung assessed as CD11b+c- cell expression level in lung digest at 0.16 g/kg, po measured after 14 days by flow cytometry (reference value: 21.97 +/- 3.51 %); assay type: functional; how it was run: as §1
Mus musculus [15] = assay: Immunomodulatory activity in Pseudomonas aeruginosa M57-15 infected C57BL/6 mouse lung assessed as CD11b+c+ cell expression level in lung digest at 0.16 g/kg, po measured after 3 days by flow cytometry (reference value: 8.63 +/- 0.53 %); assay type: functional; how it was run: as §1
Mus musculus [16] = assay: Immunomodulatory activity in Pseudomonas aeruginosa M57-15 infected C57BL/6 mouse lung assessed as CD11b+c+ cell expression level in lung digest at 0.16 g/kg, po measured after 7 days by flow cytometry (reference value: 5.16 +/- 1.09 %); assay type: functional; how it was run: as §1
Mus musculus [17] = assay: Immunomodulatory activity in Pseudomonas aeruginosa M57-15 infected C57BL/6 mouse lung assessed as CD11b+c+ cell expression level in lung digest at 0.16 g/kg, po measured after 14 days by flow cytometry (reference value: 6.6 +/- 1.86 %); assay type: functional; how it was run: as §1
Mus musculus [18] = assay: Immunomodulatory activity in Pseudomonas aeruginosa M57-15 infected C57BL/6 mouse lung assessed as CD11b-c+ cell expression level in lung digest at 0.16 g/kg, po measured after 3 days by flow cytometry (reference value: 19.71 +/- 3.89 %); assay type: functional; how it was run: as §1
Mus musculus [19] = assay: Immunomodulatory activity in Pseudomonas aeruginosa M57-15 infected C57BL/6 mouse lung assessed as CD11b-c+ cell expression level in lung digest at 0.16 g/kg, po measured after 7 days by flow cytometry (reference value: 29.15 +/- 3.98 %); assay type: functional; how it was run: as §1
Mus musculus [20] = assay: Immunomodulatory activity in Pseudomonas aeruginosa M57-15 infected C57BL/6 mouse lung assessed as CD11b-c+ cell expression level in lung digest at 0.16 g/kg, po measured after 14 days by flow cytometry (reference value: 23.93 +/- 4.10 %); assay type: functional; how it was run: as §1
Mus musculus [21] = assay: Immunomodulatory activity in Pseudomonas aeruginosa M57-15 infected C57BL/6 mouse lung assessed as CD11b+c- cell expression level in lung lavage fluid at 0.16 g/kg, po measured after 3 days by flow cytometry (reference value: 1.20 +/- 0.41 %); assay type: functional; how it was run: as §1
Mus musculus [22] = assay: Immunomodulatory activity in Pseudomonas aeruginosa M57-15 infected C57BL/6 mouse lung assessed as CD11b+c- cell expression level in lung lavage fluid at 0.16 g/kg, po measured after 7 days by flow cytometry (reference value: 1.13 +/- 0.30 %); assay type: functional; how it was run: as §1

CC[C@H]1OC(=O)[C@H](C)[C@@H](O[C@H]2C[C@@](C)(OC)[C@@H](O)[C@H](C)O2)[C@H](C)[C@@H](O[C@@H]2O[C@H](C)C[C@H](N(C)C)[C@H]2O)[C@](C)(O)C[C@@H](C)CN(C)[C@H](C)[C@@H](O)[C@]1(C)O [AZITHROMYCIN]
Activity (Mus musculus [1]): Active
Activity (Mus musculus [2]): Active
Activity (Mus musculus [3]): Active
Activity (Pseudomonas aeruginosa [4]): inactive
Activity (Pseudomonas aeruginosa [5]): inactive
Activity (Pseudomonas aeruginosa [6]): inactive
Activity (Mus musculus [7]): Active
Activity (Mus musculus [8]): Active
Activity (Mus musculus [9]): Active
Activity (Mus musculus [10]): Active
Activity (Mus musculus [11]): Active
Activity (Mus musculus [12]): 14.42%
Activity (Mus musculus [13]): 16.83%
Activity (Mus musculus [14]): 15.55%
Activity (Mus musculus [15]): 7.44%
Activity (Mus musculus [16]): 17.1%
Activity (Mus musculus [17]): 4.31%
Activity (Mus musculus [18]): 20.92%
Activity (Mus musculus [19]): 20.36%
Activity (Mus musculus [20]): 18.18%
Activity (Mus musculus [21]): 0.42%
Activity (Mus musculus [22]): 13.3%
